By inhibition is commonly meant the change of the read-out against control, counted positive when it falls. The term IC50 denotes the concentration at which inhibition is half-maximal. High values mean lower potency, low ones higher potency.

The source made the active and inactive calls. The calls are words filed in the database; no cut-off is given here.

For data set [1], the target named is T1, Beta-secretase 1 (Homo sapiens, UniProt P56817). Kind of data set: Inhibition of human BACE1 (1 to 460 residues) using APP-based peptide as substrate at 10 uM incubated for 60 mins by FRET analysis. In a few lines: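 Measured by FRET. Test compounds were screened at one fixed concentration and reported as percent inhibition, given as mean ± SD of triplicate experiments performed independently.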
T1 sequence (P56817 whole entry, the tested form may be a part): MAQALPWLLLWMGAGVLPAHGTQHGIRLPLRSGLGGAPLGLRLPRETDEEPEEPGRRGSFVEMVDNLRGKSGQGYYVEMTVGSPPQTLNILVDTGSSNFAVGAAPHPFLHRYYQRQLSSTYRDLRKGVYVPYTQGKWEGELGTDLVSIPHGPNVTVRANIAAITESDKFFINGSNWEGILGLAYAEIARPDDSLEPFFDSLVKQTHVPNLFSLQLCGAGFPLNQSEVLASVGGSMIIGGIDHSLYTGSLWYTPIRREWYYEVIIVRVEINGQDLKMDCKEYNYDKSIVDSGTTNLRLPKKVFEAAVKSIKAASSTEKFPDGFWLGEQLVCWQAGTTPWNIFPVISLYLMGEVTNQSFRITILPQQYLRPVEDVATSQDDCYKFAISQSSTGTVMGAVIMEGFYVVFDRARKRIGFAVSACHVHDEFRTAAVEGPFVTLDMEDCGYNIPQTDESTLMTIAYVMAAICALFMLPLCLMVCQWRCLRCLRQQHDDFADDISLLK

Data set [2] is described as follows: Cytotoxicity against human […] cells at 10 uM after 24 hrs by MTT assay. It is filed as cell-based.
In data set [3] the target is T1, Beta-secretase 1. Kind of data set: Inhibition of human BACE1 (1 to 460 residues) using APP-based peptide as substrate incubated for 60 mins by FRET analysis.

As for `N=C(N)N/N=C(/C=C/c1cccc([N+](=O)[O-])c1)c1ccc([N+](=O)[O-])cc1`, the inhibition in data set [1] is 62.1%. For the same compound, the Activity entry in data set [2] was “Non-toxic”.
Turning to `COc1ccc(/C=C/C(=N/NC(=N)N)c2cccc(Br)c2)cc1OC`, in data set [1], the inhibition came to 25.9%. Further, the Activity entry in data set [2] is reported as “Non-toxic”.
Consider `N=C(N)N/N=C(/C=C/c1ccccc1)c1ccccc1`, for which, in data set [1], the inhibition was 10.8%. Moreover, in data set [2], the Activity entry is “Non-toxic”.
In the case of `COc1ccc(/C=C/C(=N/NC(=N)N)c2ccc(Cl)cc2Cl)cc1OC`, the inhibition in data set [1] was 21.8%. For the same compound, the Activity entry in data set [2] was “Non-toxic”.
Compound `CN(C)c1ccc(/C=C/C(=N/NC(=N)N)c2ccc([N+](=O)[O-])cc2)cc1` returned an inhibition in data set [1] of 23.9%. The Activity result in data set [2] is “Non-toxic”.
For `COc1ccc(/C=C/C(=N/NC(=N)N)c2ccc([N+](=O)[O-])cc2)cc1OC`, in that order: 61.2% and “Non-toxic”.
For `COc1ccc(C(/C=C/c2cc(OC)ccc2OC)=N\NC(=N)N)cc1`, in that order: 10.3% and “Non-toxic”.
`COc1ccc(C(/C=C/c2cccc([N+](=O)[O-])c2)=N\NC(=N)N)cc1` had an inhibition in data set [1] of 11%. Further, in data set [2], the Activity result was “Non-toxic”.
Compound `COc1ccc(OC)c(/C=C/C(=N/NC(=N)N)c2ccccc2)c1` displayed an inhibition in data set [1] of 32.6%. Further, in data set [2], the Activity result is on record as “Non-toxic”.
`COc1ccc(OC)c(/C=C/C(=N/NC(=N)N)c2cccc(Br)c2)c1`: in data set [1], the inhibition turned out to be 23.9%. Further, the Activity entry in data set [2] is given as “Non-toxic”.
For `N=C(N)N/N=C(/C=C/c1ccccc1)c1ccc(Cl)cc1`, in that order: 18% and “Non-toxic”.
As to `Cc1ccc(C(/C=C/c2ccc(N(C)C)cc2)=N\NC(=N)N)cc1`, in data set [1], the inhibition amounted to 10.8%. For the same compound, the Activity result in data set [2] is reported as “Non-toxic”.
For `N=C(N)N/N=C(/C=C/c1ccccc1)c1cccc([N+](=O)[O-])c1`, in that order: 23.4% and “Non-toxic”.
In data set [1], `COc1ccc(/C=C/C(=N/NC(=N)N)c2ccc(Cl)cc2)cc1OC` registered an inhibition of 78.2%. For the same compound, in data set [3], the IC50 is 6.42 µM. Besides, the Activity entry in data set [2] is reported as “Non-toxic”.
For `CN(C)c1ccc(/C=C/C(=N/NC(=N)N)c2ccccc2)cc1`, the inhibition result in data set [1] is “inactive”. The Activity result in data set [2] was “Non-toxic”.
For `N=C(N)N/N=C(/C=C/c1ccccc1)c1ccc([N+](=O)[O-])cc1`, in that order: 13.5% and “Non-toxic”.
With `N=C(N)N/N=C(/C=C/c1ccccc1)c1cccc(O)c1`, the Activity entry in data set [2] is “Non-toxic”.
Compound `N=C(N)N/N=C(/C=C/c1cccc([N+](=O)[O-])c1)c1ccc(Cl)cc1Cl` showed an inhibition in data set [1] of 5.4%. The Activity entry in data set [2] is listed as “Non-toxic”.
For `COc1ccc(/C=C/C(=N/NC(=N)N)c2cccc([N+](=O)[O-])c2)cc1OC`, in that order: 45.8% and “Non-toxic”.
For `COc1ccc(/C=C/C(=N/NC(=N)N)c2ccccc2)cc1OC`, in that order: 42.1% and “Non-toxic”.
For `N=C(N)N/N=C(/C=C/c1cccc([N+](=O)[O-])c1)c1cccc(Br)c1`, in that order: 10.8% and “Non-toxic”.
In the case of `CN(C)c1ccc(/C=C/C(=N/NC(=N)N)c2cccc([N+](=O)[O-])c2)cc1`, the inhibition in data set [1] amounted to 28%. In addition, the Activity entry in data set [2] was “Non-toxic”.
In data set [1], `N=C(N)N/N=C(/C=C/c1cccc([N+](=O)[O-])c1)c1ccccc1` registered an inhibition of 47.9%. For the same compound, the Activity result in data set [2] is “Non-toxic”.
